Experimental data from different studies.
Compare with care: the assays were run in different laboratories.
PIK3CA I800L: Phosphatidylinositol 4,5-bisphosphate 3-kinase catalytic subunit alpha isoform (PIK3CA, Homo sapiens, UniProt P42336, I800L)
PIK3CA E545A: Phosphatidylinositol 4,5-bisphosphate 3-kinase catalytic subunit alpha isoform (PIK3CA, Homo sapiens, UniProt P42336, E545A)
PIK3CA E545K: Phosphatidylinositol 4,5-bisphosphate 3-kinase catalytic subunit alpha isoform (PIK3CA, Homo sapiens, UniProt P42336, E545K)
PIK3CA H1047Y: Phosphatidylinositol 4,5-bisphosphate 3-kinase catalytic subunit alpha isoform (PIK3CA, Homo sapiens, UniProt P42336, H1047Y)
PIK3CA H1047L: Phosphatidylinositol 4,5-bisphosphate 3-kinase catalytic subunit alpha isoform (PIK3CA, Homo sapiens, UniProt P42336, H1047L)
PIK3CA M1043I: Phosphatidylinositol 4,5-bisphosphate 3-kinase catalytic subunit alpha isoform (PIK3CA, Homo sapiens, UniProt P42336, M1043I)
PIK3CA C420R: Phosphatidylinositol 4,5-bisphosphate 3-kinase catalytic subunit alpha isoform (PIK3CA, Homo sapiens, UniProt P42336, C420R)

| Structure (SMILES) | target | read-out | method | concentration | remaining binding [%] |
| --- | --- | --- | --- | --- | --- |
| CCN1CCN(Cc2ccc(C(=O)Nc3ccc(C)c(Oc4ccc5c(c4)CC(=O)N5)c3)cc2C(F)(F)F)CC1 | PIK3CA I800L | binding | competition with immobilised ligand | 1 µM | 95 |
| C[C@@H]1CCN(c2nccc(-c3cnn4ncccc34)n2)C1 | PIK3CA E545A | binding | – | 1 µM | 88 |
| FC(F)(F)c1ccc2c(c1)nc(-c1cccnc1)n2C1CC1 | Phosphatidylinositol 4,5-bisphosphate 3-kinase catalytic subunit alpha isoform (PIK3CA, Homo sapiens, UniProt P42336, Q546K) | cell-free assay | competition with immobilised ligand | 1 µM | 99 |
| O=C(Nc1c[nH]nc1C(=O)NC1CCNCC1)c1cc(F)cc(F)c1 | PIK3CA E545K | binding | competition with immobilised ligand | 1 µM | 64 |
| CN(C)c1nccc(-c2cnn3ncccc23)n1 | PIK3CA E545A | binding | – | 1 µM | 100 |
| O=C(NCCCN1CCOCC1)c1ccc(Nc2nccc(-c3cc4ccccc4s3)n2)cc1 | PIK3CA H1047Y | binding | competition with immobilised ligand | 1 µM | 73 |
| CC1=C(C#N)[C@@H](c2ccc3[nH]nc(C)c3c2)C(C#N)=C(c2ccc(Cl)cc2)N1 | PIK3CA H1047L | cell-free assay | competition with immobilised ligand | 1 µM | 100 |
| F[C@@H]1CCN(c2nccc(-c3cnn4ncccc34)n2)C1 | PIK3CA I800L | binding | – | 1 µM | 100 |
| COc1ncc2cc3ccccc3nc2c1C#N | PIK3CA M1043I | cell-free assay | competition with immobilised ligand | 5 µM | 100 |
| CC(=O)c1c(NS(C)(=O)=O)c2cc(-c3ccc(Cl)cc3)c(-c3ccc(Cl)cc3Cl)nc2n(C)c1=O | Phosphatidylinositol 4,5-bisphosphate 3-kinase catalytic subunit alpha isoform (PIK3CA, Homo sapiens, UniProt P42336) | cell-free assay | competition with immobilised ligand | 1 µM | 100 |
| COc1cnc(Nc2cccc(S(N)(=O)=O)c2)nc1N1CCN(c2ccccc2)C(=O)C1 | PIK3CA E545K | binding | competition with immobilised ligand | 1 µM | 65 |
| C[C@@]1(Cc2ccc(C#N)cc2)C(=O)N(c2cc(Cl)cc(Cl)c2)c2ncc(C(=O)NC3(c4nc(C5CCC5)no4)CC3)n21 | PIK3CA E545A | cell-free assay | competition with immobilised ligand | 1 µM | 100 |
| C=CC(=O)N1CCC(C(=O)NCC(=O)N2CCN(c3nc(-c4cnc(N)nc4C(F)F)nc(N4CCOCC4)n3)CC2)CC1 | PIK3CA H1047L | binding | competition with immobilised ligand | 1 µM | 0.45 |
| N[C@H]1CCN(c2nccc(-c3cnn4ncccc34)n2)C1 | PIK3CA C420R | binding | – | 1 µM | 100 |
| O=C(c1ccc(Nc2nccc(-c3cc4ccccc4s3)n2)cc1)N1CCC(N2CCCC2)CC1 | PIK3CA E545K | binding | competition with immobilised ligand | 1 µM | 82 |
| CN1CCN(c2ccc(Nc3nccc(-c4ccccc4)n3)cc2C(F)(F)F)CC1 | Phosphatidylinositol 4,5-bisphosphate 3-kinase catalytic subunit alpha isoform (PIK3CA, Homo sapiens, UniProt P42336, E542K) | binding | – | 10 µM | 70 |
| Cc1cnc(Nc2ccc(C(=O)N3CCC(N4CCCC4)CC3)cc2)nc1-c1cc2ccccc2s1 | PIK3CA E545A | binding | competition with immobilised ligand | 1 µM | 77 |
| CCCOc1ccc([C@H]2[C@H](C(=O)O)[C@@H](c3ccc4c(c3)OCO4)CN2CC(=O)Nc2c(CC)cccc2CC)cc1 | PIK3CA E545A | cell-free assay | competition with immobilised ligand | 1 µM | 92 |
| CN(C)c1nccc(-c2cnc3ncccn23)n1 | PIK3CA C420R | binding | – | 1 µM | 58 |
| Cc1c(NC(=O)c2cc(C(N)=O)nc3cc(F)ccc23)c(C(F)(F)F)nn1Cc1ccc(C(C)(C)C)cc1 | PIK3CA C420R | cell-free assay | competition with immobilised ligand | 1 µM | 100 |
| c1cnn2ncc(-c3ccnc(N4CCC45COC5)n3)c2c1 | PIK3CA H1047Y | binding | – | 1 µM | 83 |
| COc1cnc(Nc2cccc(S(N)(=O)=O)c2)nc1N1CCN(c2ccccc2)CC1 | PIK3CA H1047Y | binding | competition with immobilised ligand | 1 µM | 74 |
| CN(C)c1ncc(F)c(-c2cnn3ncccc23)n1 | PIK3CA E545K | binding | – | 1 µM | 63 |
| CCC(=N\O)/C(C)=C/c1ccc(F)cc1 | PIK3CA M1043I | cell-free assay | competition with immobilised ligand | 1 µM | 88 |
